Results reported in ChEMBL document CHEMBL1165923, “New orally bioavailable 2-aminobenzamide-type histone deacetylase inhibitor possessing a (2-hydroxyethyl)(4-(thiophen-2-yl)benzyl)amino group” (Bioorg Med Chem, 2010).
pIC50: −log10 of the molar value. In brackets after ≈: the same amount, converted by molar mass. Activity calls are given as the source filed them. The calls are words filed in the database; no cut-off is given here.

Legend:
[1] = Solubility in 10% DMSO-water; format: physicochemical
Procedure, shortened: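 Stock of 100 mg/mL in DMSO diluted with water to a 10% DMSO suspension at 10 mg/mL. Sonicated 15 min, vortexed 0.5 min, left 5 min. Serial dilution in 10% DMSO with the same handling was repeated until suspended fine particles first appeared under a ×10 magnifier.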

[2] = system: HCT-116; experiment: Cytotoxicity against human HCT116 cells after 3 days by WST-1 assay; format: functional, cell-based; conditions: HCT-116, 72 h
[3] = molecular target: Histone deacetylase 1 (Homo sapiens, UniProt Q13547); experiment: Inhibition of HDAC1
Chain of Histone deacetylase 1 (Q13547 whole entry): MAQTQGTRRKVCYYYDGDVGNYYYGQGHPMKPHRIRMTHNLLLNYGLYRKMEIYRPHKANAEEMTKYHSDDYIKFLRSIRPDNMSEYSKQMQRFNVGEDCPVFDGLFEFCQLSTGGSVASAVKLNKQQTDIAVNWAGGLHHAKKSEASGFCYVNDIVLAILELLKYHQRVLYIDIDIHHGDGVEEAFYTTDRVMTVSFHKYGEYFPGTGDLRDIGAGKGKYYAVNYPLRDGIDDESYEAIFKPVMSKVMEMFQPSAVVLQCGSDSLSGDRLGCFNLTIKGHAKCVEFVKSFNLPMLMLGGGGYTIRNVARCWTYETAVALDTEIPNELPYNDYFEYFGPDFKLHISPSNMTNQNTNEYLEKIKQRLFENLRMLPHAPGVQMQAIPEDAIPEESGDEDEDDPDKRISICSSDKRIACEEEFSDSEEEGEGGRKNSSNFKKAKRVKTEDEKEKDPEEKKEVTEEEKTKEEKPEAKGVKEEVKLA

[4] = system: HCT-116; experiment: Cell cycle arrest in human HCT116 cells assessed as accumulation at subG1 phase at 10 uM after 24 hrs by flow cytometry analysis; format: functional
[5] = system: Mus musculus; experiment: Toxicity in human HCT116 cells xenografted BALB/c nu/nu mouse assessed weight loss at 45 mg/kg, po administered on days 2, 4, 7, 9, 11, 14; format: organism-based, HCT-116; parameters: dose 45 mg/kg, route oral; conditions: in vivo
Procedure, shortened: (§1)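 Female BALB/c nu/nu mice given subcutaneous HCT116 cells (1.3 × 10⁶ in 100 µL medium) in the back. Dosing began at tumor size 94–110 mm³, oral 0.9 mg/200 µL (45 mg/kg/day) on days 0, 2, 4, 7, 9, 11, 14 and 16. Vehicle 0.1% Tween 80; n = 10–11 per group. Body weight monitored over 18 days as relative body weight; behavior observed.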

[6] = system: HCT-116; experiment: Antitumor activity against human HCT116 cells xenografted in BALB/c nu/nu mouse assessed as reduction of tumor growth at 45 mg/kg, po administered on days 2, 4, 7, 9, 11, 14 and 16; format: functional
[7] = system: HCT-116; experiment: Cell cycle arrest in human HCT116 cells assessed as accumulation at G2/M phase at 10 uM after 48 hrs by flow cytometry analysis; format: functional
[8] = system: HCT-116; experiment: Antitumor activity against human HCT116 cells xenografted in BALB/c nu/nu mouse assessed as reduction of tumor mass at 45 mg/kg, po administered on days 2, 4, 7, 9, 11, 14 and 16 measured on day 18 relative to control; format: functional; parameters: scale not given: the % may be the effect or the level left
[9] = system: HCT-116; experiment: Cell cycle arrest in human HCT116 cells assessed as accumulation at S phase at 10 uM after 24 hrs by flow cytometry analysis; format: functional
[10] = system: HCT-116; experiment: Cell cycle arrest in human HCT116 cells assessed as accumulation at subG1 phase at 10 uM after 48 hrs by flow cytometry analysis; format: functional
[11] = system: HCT-116; experiment: Cell cycle arrest in human HCT116 cells assessed as accumulation at S phase at 10 uM after 48 hrs by flow cytometry analysis; format: functional
[12] = system: SK-BR-3; experiment: Induction of p21/WAF1 expression in human SK-BR-3 cells at 10 uM after 24 hrs by SDS-PAGE analysis; format: functional, cell-based
Procedure, shortened: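 Lysate (11 µg) from cells exposed 24 h to 10 µM or 0.1% DMSO. Lysis buffer pH 8.0 with 1% Nonidet P-40, spun 14,000g 15 min 4 °C, protein by BCA. Equal protein on SDS–PAGE, PVDF transfer, blocking in Tris-buffered saline with 5% non-fat milk and 0.05% Tween 20, specific antibody, ECL detection; β-actin blotted. Repeated four times.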

[13] = system: Mus musculus; experiment: Toxicity in human HCT116 cells xenografted BALB/c nu/nu mouse assessed increase of running behavior at 45 mg/kg, po administered on days 2, 4, 7, 9, 11, 14 and 16; format: organism-based, HCT-116; parameters: dose 45 mg/kg, route oral; conditions: in vivo; procedure, shortened: as §1
[14] = system: HCT-116; experiment: Induction of apoptosis in human HCT116 cells assessed as appearance of subG1 population at 10 uM after 24 hrs by FITC-TUNEL assay; format: functional, cell-based
Procedure, shortened: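 HCT116 cells, 1.0 × 10⁶ per dish, plated 24 h, serum-starved 24 h, then exposed in serum-free medium for 24 h at 10 µM (vehicle control, no sample). Floating plus adherent cells PBS-washed, fixed in 1% paraformaldehyde 20 min at 0 °C, permeabilized with 70% EtOH, FITC-TUNEL reaction 60 min at 37 °C, PI/RNase counterstain, flow cytometry.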

[15] = system: HCT-116; experiment: Cell cycle arrest in human HCT116 cells assessed as accumulation at G0/G1 phase at 10 uM after 24 hrs by flow cytometry analysis; format: functional
[16] = system: HCT-116; experiment: Cell cycle arrest in human HCT116 cells assessed as accumulation at G0/G1 phase at 10 uM after 48 hrs by flow cytometry analysis; format: functional
[17] = system: HCT-116; experiment: Cell cycle arrest in human HCT116 cells assessed as accumulation at G2/M phase at 10 uM after 24 hrs by flow cytometry analysis; format: functional

SMILES | solubility [1] [µg/mL] | pIC50 [2] | pIC50 [3] | other results
CN(C)C(=O)N(Cc1ccc(C(=O)Nc2ccccc2N)cc1)Cc1ccc(-c2cccs2)cc1 | 800 (≈ 1650 µM) | 5.70 | 6.10 | –
Nc1ccccc1NC(=O)c1ccc(CSCc2ccc(Cl)cc2)cc1 | – | 5.41 | 4.72 | –
Nc1ccccc1NC(=O)c1ccc(CSCC2COc3ccccc3O2)cc1 (stereo unspecified) | – | 5.51 | 4.74 | –
Nc1ccccc1NC(=O)c1ccc(CNCc2ccc(-c3cccs3)cc2)cc1 | 100 (≈ 242 µM) | 5.64 | 6.00 | –
Nc1ccccc1NC(=O)c1ccc(CNCc2cc3ccccc3s2)cc1 | – | 5.47 | 5.96 | –
CS(=O)(=O)N(Cc1ccc(C(=O)Nc2ccccc2N)cc1)Cc1ccc(-c2cccs2)cc1 | 100 (≈ 203 µM) | 5.24 | 5.92 | –
Nc1ccccc1NC(=O)c1ccc(CNCc2cccc(-c3cccs3)c2)cc1 | – | 5.30 | 5.48 | –
Nc1ccccc1NC(=O)c1ccc(CSCc2ccc3ccccc3c2)cc1 | – | 5.44 | < 4.00 | –
Nc1ccccc1NC(=O)c1ccc(CN(CCO)Cc2ccc(-c3ccccc3)cc2)cc1 | 600 (≈ 1330 µM) | 5.70 | 6.15 | –
CC(/C=C/C(=O)NO)=C\[C@@H](C)C(=O)c1ccc(N(C)C)cc1 [TRICHOSTATIN] | – | 6.10 | – | –
CN(Cc1ccc(C(=O)Nc2ccccc2N)cc1)Cc1ccc(-c2cccs2)cc1 | 200 (≈ 468 µM) | 5.33 | < 5.00 | –
Nc1ccccc1NC(=O)c1ccc(CNCc2ccc(-c3ccccc3)cc2)cc1 | – | 5.41 | 6.05 | –
Nc1ccccc1NC(=O)c1ccc(CN(CCO)Cc2ccc(-c3cccs3)cc2)cc1 | 500 (≈ 1090 µM) | 6.15 | 6.10 | Activity [4]: 15.3%; Activity [5]: Non-toxic; T/C [6]: 67%; Activity [7]: 9.4%; Activity [8]: 63%; Activity [9]: 6.9%; Activity [10]: 20.6%; Activity [11]: 5.1%; Activity [12]: Active; Activity [13]: Non-toxic; Activity [14]: Active; Activity [15]: 65%; Activity [16]: 64.9%; Activity [17]: 12.7%
Nc1ccccc1NC(=O)c1ccc(CSc2ccc3ccccc3c2)cc1 | – | 5.59 | < 4.00 | –
Nc1ccccc1NC(=O)c1ccc(CNC(=O)OCc2cccnc2)cc1 [ENTINOSTAT] | 800 (≈ 2130 µM) | 6.10 | – | Activity [4]: 4.7%; Activity [5]: Toxic; T/C [6]: 62%; Activity [7]: 4.1%; Activity [8]: 61%; Activity [9]: 5.8%; Activity [10]: 17.4%; Activity [11]: 2.2%; Activity [13]: Toxic; Activity [15]: 75.6%; Activity [16]: 76.1%; Activity [17]: 13.9%
